Data published in ChEMBL document CHEMBL4257546, “Discovery of new FXR agonists based on 6-ECDCA binding properties by virtual screening and molecular docking” (Medchemcomm, 2018).
Active and inactive are the calls of the source.

Experiments:
[1] = target: T1, Bile acid receptor (Homo sapiens) (UniProt Q96RI1); test: Transactivation of full-length FXR (unknown origin) expressed in HEK293 cells at 100 uM after 18 hrs by dual-glo luciferase reporter gene assay relative to CDCA; format: cell-based
T1 sequence (whole entry): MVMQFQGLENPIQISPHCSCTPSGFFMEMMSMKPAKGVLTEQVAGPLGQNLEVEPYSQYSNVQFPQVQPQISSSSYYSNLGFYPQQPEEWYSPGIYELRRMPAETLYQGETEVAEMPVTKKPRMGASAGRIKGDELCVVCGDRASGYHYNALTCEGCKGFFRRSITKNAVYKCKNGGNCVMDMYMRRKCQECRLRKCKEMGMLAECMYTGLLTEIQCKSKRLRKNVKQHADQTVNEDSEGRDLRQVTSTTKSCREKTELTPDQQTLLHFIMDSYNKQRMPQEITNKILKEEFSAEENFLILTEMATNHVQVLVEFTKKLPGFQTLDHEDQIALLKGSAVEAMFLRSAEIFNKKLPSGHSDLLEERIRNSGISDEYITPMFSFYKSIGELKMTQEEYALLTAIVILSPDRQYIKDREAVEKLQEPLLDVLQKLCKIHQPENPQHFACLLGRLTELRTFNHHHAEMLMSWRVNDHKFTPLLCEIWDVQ
How it was run: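 HEK293 cells co-transfected by calcium phosphate with full-length FXR expression plasmid, FXRE-driven firefly luciferase reporter and Renilla normalization vector. Compound added at 100 μM 6 h after transfection; dual luciferase read 18 h later. Firefly normalized to Renilla, expressed as fold activation over untreated cells, then as percent of maximal fold induction by CDCA. At least two separate experiments, triplicate assays.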

HEK293 [2] = test: Effect on renilla luciferase expression in HEK293 cells at 100 uM after 18 hrs by dual-glo luciferase reporter gene assay; format: ADME, cell-based; conditions: human, hek293, 18 h
How it was run: (§1)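 HEK293 in DMEM with 10% FBS, 37 °C, 5% CO2; calcium phosphate co-transfection in serum-free medium with TK-FXRE-luc reporter (50 ng), Renilla vector (20 ng) and full-length FXR plasmid (30 ng) per well. Compounds added 6 h post-transfection, cells harvested 18 h later; Renilla luminescence (Dual-Glo) monitored as the cell-status control over 0.1–250 μM.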

HEK293 [3] = test: Cytotoxicity against HEK293 cells assessed as effect on renilla luciferase expression at 0.1 to 250 uM after 18 hrs by dual-glo luciferase reporter gene expression; format: cell-based; conditions: human, hek293, 18 h; how it was run: as §1
Bile acid receptor = target: T2, Bile acid receptor (Homo sapiens, UniProt Q96RI1); test: Transactivation of full-length FXR (unknown origin) expressed in HEK293 cells after 18 hrs by dual-glo luciferase reporter gene assay; format: cell-based
T2 sequence (Q96RI1 whole entry): T1 sequence (whole entry)

Compound	Activity [1]	Activity (HEK293 [2])	Efficacy [1]	Activity (HEK293 [3])	EC50 (Bile acid receptor)
Nc1nc(CSc2nnnn2Cc2ccccc2)nc(Nc2ccccc2)n1	inactive	Non-Toxic	–	–	–
Cc1cc(CNC(=O)c2ccccc2SC2CCS(=O)(=O)C2)ccc1F (stereo unspecified)	inactive	Non-Toxic	–	–	–
O=C(CN1CC(C(=O)N2CCCCC2)Oc2ccccc21)NC(=O)NCc1ccco1 (stereo unspecified)	inactive	Non-Toxic	–	–	–
O=C(COc1ccccc1Cl)NNC(=O)c1cccc(NS(=O)(=O)c2ccc3c(c2)OCCCO3)c1	inactive	Non-Toxic	–	–	–
NC(=O)CSc1ccccc1NCC(=O)Nc1ccc(Cl)cc1Cl	inactive	Non-Toxic	–	–	–
COc1ccc(CN(C)C(=O)c2c[nH]c3ccccc23)cc1F	inactive	Non-Toxic	–	–	–
O=C(O)c1ccccc1-c1ccccc1C(=O)N1CCN(Cc2ccc3c(c2)OCO3)CC1	–	Non-Toxic	55.1%	Non-Toxic	5.99 µM
COc1cc([N+](=O)[O-])ccc1NC(=O)CNc1ccccc1N1CCCC1=O	–	Non-Toxic	120%	Non-Toxic	4.33 µM
Cc1ccc([N+](=O)[O-])cc1NCC(=O)Nc1cc(C(F)(F)F)ccc1-n1cncn1	inactive	Non-Toxic	–	–	–
CC(NS(=O)(=O)c1ccccc1F)C(=O)Cc1nc2ccccc2[nH]1 (stereo unspecified)	inactive	Non-Toxic	–	–	–
O=C(CN(Cc1ccc2c(c1)OCO2)C1CCCC1)Nc1cccc2ccccc12	inactive	Non-Toxic	–	–	–
CN(Cc1ccc(N2CCCCC2)cc1)C(=O)c1n[nH]c(=O)c2ccccc12	–	Non-Toxic	60.3%	Non-Toxic	14.4 µM
CC1(CSc2cccc(C(=O)NCc3cccs3)c2)NC(=O)NC1=O (stereo unspecified)	inactive	Non-Toxic	–	–	–
CNC(=O)C1CN(CC(=O)Nc2cc(C)c(Cl)cc2OC)c2ccccc2O1 (stereo unspecified)	inactive	Non-Toxic	–	–	–
Cc1nn(-c2ccccc2)c(N)c1C(O)(CC(=O)C(F)(F)F)C(F)(F)F (stereo unspecified)	inactive	Non-Toxic	–	–	–
COc1ccc(Nc2ccc(NC(=O)c3ccccc3NS(=O)(=O)c3cc(C)ccc3C)cc2)cc1	inactive	Non-Toxic	–	–	–
NC(=O)CSc1ccccc1NC(=O)Nc1ccc(Cl)c(Cl)c1	inactive	Non-Toxic	–	–	–
O=C(Nc1ccccc1)Nc1ccccc1NS(=O)(=O)c1ccccc1	inactive	Non-Toxic	–	–	–
CS(=O)(=O)N1CCC(NC(=O)CC(NC(N)=O)c2ccccc2F)CC1 (stereo unspecified)	inactive	Non-Toxic	–	–	–
CCOC(=O)CC(c1ccc(F)cc1)C1CCN(C(=O)c2ccc([N+](=O)[O-])o2)CC1 (stereo unspecified)	inactive	Non-Toxic	–	–	–
COC(=O)/C=C/c1ccc(OCC(=O)NC2c3ccccc3-c3ccccc32)c(OC)c1	inactive	Non-Toxic	–	–	–
O=C(Nc1ccc(N2CCOCC2)cc1)c1ccccc1SC1CCS(=O)(=O)C1 (stereo unspecified)	inactive	Non-Toxic	–	–	–
Cc1cc(/N=N/Cc2ccccc2)nc(NS(=O)(=O)c2ccccc2Cl)n1	inactive	Non-Toxic	–	–	–
CC(Sc1nnc(C2CCCC2)[nH]1)C(=O)Nc1sccc1C(N)=O (stereo unspecified)	inactive	Non-Toxic	–	–	–
CCn1c(CNc2ccc(Cl)cc2)nnc1SCC(=O)NNC(=O)c1ccc(Cl)cc1	inactive	Non-Toxic	–	–	–
